Measurements collected from several papers.
Organism: Candida albicans
Effect on: microbial growth
Technique: broth dilution

Structure (SMILES)	test system	setting	MIC
N#CC(=C1C=CC(=NOC(=O)c2ccccc2)C=C1)c1ccccc1	ATCC10231	48 h	256 mg/L
COc1ccc(N2N=C(C(C)=O)SC2=C(C#N)C(=O)c2ccc(Nc3cnccn3)cc2)cc1	ATCC10231	–	25 mg/L
COc1ccc(N=Nc2c(N)nn3c(-c4ccc(Cl)cc4Cl)cc(-c4ccc(OCc5ccccc5)cc4)nc23)cc1	ATCC10231	–	62.5 mg/L
CC(=O)N1CCN(c2ccc(OCC3COC(Cn4ccnc4)(c4ccc(Cl)cc4Cl)O3)cc2)CC1 (stereo not shown)	58288	48 h	16 µM
CC(=O)C1=NN(c2ccccc2)C(=C(C#N)C(=O)c2ccc(Nc3cnccn3)cc2)S1	ATCC10231	–	100 mg/L
C/C(=N\CCNCC/N=C(\C)c1c(O)c2ccccc2oc1=O)c1c(O)c2ccccc2oc1=O	–	48 h	7.81 mg/L
CC(=O)ON=C1C=CC(=C(C#N)c2ccccc2)C=C1	ATCC10231	48 h	2 mg/L
Nc1nn2c(-c3ccco3)cc(-c3ccc(OCc4ccccc4)cc3)nc2c1N=Nc1ccc(F)cc1	ATCC10231	–	125 mg/L
OC(Cn1cncn1)(Cn1cncn1)c1ccc(F)cc1F	1	24 h	128 mg/L
CC(=O)N1CCN(c2ccc(OCC3COC(Cn4ccnc4)(c4ccc(Cl)cc4Cl)O3)cc2)CC1 (stereo not shown)	–	48 h	1.95 mg/L
CCCCCCCCCCCC(=O)ON=C1C=CC(=C(C#N)c2ccccc2)C=C1	ATCC10231	48 h	512 mg/L
CC(=O)N1CCN(c2ccc(OCC3COC(Cn4ccnc4)(c4ccc(Cl)cc4Cl)O3)cc2)CC1 (stereo not shown)	ATCC10231	–	1.95 mg/L
C[C@@H]1[C@H](O)[C@@H](C)/C=C/C=C/C=C/C=C/C=C/C=C/C=C/[C@H](O[C@@H]2O[C@H](C)[C@@H](O)[C@H](N)[C@@H]2O)C[C@@H]2O[C@](O)(C[C@@H](O)C[C@@H](O)[C@H](O)CC[C@@H](O)C[C@@H](O)CC(=O)O[C@H]1C)C[C@H](O)[C@H]2C(=O)O	ATCC90028	48 h	0.5 mg/L
CC(C)c1ccc(/C=C2\N=C(SCC(=O)O)N(c3ccccc3)C2=O)cc1	ATCC10 ATCC10231	–	21 mg/L
C/C(=N\N=C(/C)c1c(O)c2ccccc2oc1=O)c1c(O)c2ccccc2oc1=O	–	48 h	125 mg/L
COc1ccc(N2N=C(C(=O)c3ccc(Nc4cnccn4)cc3)SC2=C(C#N)C#N)cc1	ATCC10231	–	12.5 mg/L
C#CCON=C1C=CC(=C(C#N)c2ccccc2)C=C1	ATCC10231	48 h	32 mg/L
Cc1ccc(N=Nc2c(N)nn3c(-c4ccc(C)cc4)cc(-c4ccc(OCc5ccccc5)cc4)nc23)cc1	ATCC10231	–	31.3 mg/L
C[C@@H]1[C@H](O)[C@@H](C)/C=C/C=C/C=C/C=C/C=C/C=C/C=C/[C@H](O[C@@H]2O[C@H](C)[C@@H](O)[C@H](N)[C@@H]2O)C[C@@H]2O[C@](O)(C[C@@H](O)C[C@@H](O)[C@H](O)CC[C@@H](O)C[C@@H](O)CC(=O)O[C@H]1C)C[C@H](O)[C@H]2C(=O)O	17546	48 h	< 0.25 µM
N=c1sc(C(=O)c2ccc(Nc3cnccn3)cc2)nn1-c1ccc([N+](=O)[O-])cc1	ATCC10231	–	12.5 mg/L
OC(Cn1cncn1)(Cn1cncn1)c1ccc(F)cc1F	SP3903	48 h	4 µM
C/C(=N\C(=S)/N=C(\C)c1c(O)c2ccccc2oc1=O)c1c(O)c2ccccc2oc1=O	–	48 h	3.9 mg/L
N=c1sc(C(=O)c2ccc(Nc3cnccn3)cc2)nn1-c1ccccc1	ATCC10231	–	100 mg/L
C[C@@H]1[C@H](O)[C@@H](C)/C=C/C=C/C=C/C=C/C=C/C=C/C=C/[C@H](O[C@@H]2O[C@H](C)[C@@H](O)[C@H](N)[C@@H]2O)C[C@@H]2O[C@](O)(C[C@@H](O)C[C@@H](O)[C@H](O)CC[C@@H](O)C[C@@H](O)CC(=O)O[C@H]1C)C[C@H](O)[C@H]2C(=O)O	ATCC10231	48 h	2 mg/L
C/C(=N\C(=O)/N=C(\C)c1c(O)c2ccccc2oc1=O)c1c(O)c2ccccc2oc1=O	–	48 h	31.2 mg/L
